# Active and inactive are the calls of the source. Unless noted, the rule behind the calls is not given here.
# Legend:
# [1] = Recombinant Mtb pantothenate synthetase (PanC) inhibitors, coupled enzyme, confirmatory (AID 375); conditions: coupled enzyme assay; measured here: coupling enzymes IC50 repeat trials unless noted;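 for inhibition: 0% = full reaction with vehicle and 100% = no enzyme background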
# [2] = target: Pantothenate synthetase (Mycobacterium tuberculosis (strain ATCC 25618 / H37Rv)) (UniProt P9WIL5); assay: as above; conditions: coupled enzyme assay; at 10 µM, stronger effect = higher value
# Pantothenate synthetase (Mycobacterium tuberculosis (strain ATCC 25618 / H37Rv)), sequence (P9WIL5 whole entry, looked up): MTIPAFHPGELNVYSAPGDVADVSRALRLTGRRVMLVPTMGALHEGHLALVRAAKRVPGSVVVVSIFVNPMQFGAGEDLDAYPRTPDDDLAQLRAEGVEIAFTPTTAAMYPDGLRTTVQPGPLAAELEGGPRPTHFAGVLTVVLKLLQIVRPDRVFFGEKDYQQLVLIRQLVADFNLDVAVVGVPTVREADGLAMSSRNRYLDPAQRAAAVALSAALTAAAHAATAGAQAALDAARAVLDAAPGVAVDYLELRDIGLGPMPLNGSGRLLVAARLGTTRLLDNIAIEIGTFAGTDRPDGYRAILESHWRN
# [3] = SK-BR-3 cell growth inhibitors, pilot screen, 24 h, human (AID 572;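 active = viability at or below 10% of carrier control in both of two separate runs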;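 note: compound exposure lasted between 18 and 24 h rather than exactly 24 h; 100% = carrier-treated control wells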); conditions: SK-BR-3 viability, CellTiter-Glo luminescence, at 10 µM, stronger effect = lower value
# [4] = HUVEC growth inhibition – cell-based, human, primary screen (AID 575;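 active = viability at or below 30% in both replicate assays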;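 note: 100% = median of untreated cell wells with 0.1% DMSO on each plate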); conditions: HUVEC proliferation, CellTiter-Glo luminescence, 72 h; at 10 µM; stronger effect = lower value
# Procedure, shortened: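 Timing: 72 h treatment at 37 °C; material: HUVEC primary cells; technique: CellTiter-Glo luminescence measuring cellular ATP; controls: vehicle and MePR control wells; measure: percent of median DMSO-control luminescence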
# [5] = reversal of MRP1-mediated doxorubicin resistance, pilot screen, H69AR cells, doxorubicin co-treatment (AID 601;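 active = viability loss from added drug above about 55%, and viability with drug at most 40%, in both replicates, limit read from the data, passing the limit was not always enough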); conditions: CellTiter-Glo, 72 h, at 10 µM
# [6] = 384-well plate pilot, post-Golgi transport modulator project, inhibition of yeast transport mutant growth (AID 636; in the data active = inhibition above about 31%); conditions: absorbance 615 nm, about 18 h, stronger effect = higher value
# [7] = growth suppression of yeast trafficking mutant, preliminary HTS, modulators of trafficking downstream of Golgi apparatus project, 1536-format plate, OD 615 nm (AID 637; in the data active = inhibition above about 30%); conditions: yeast transport mutant growth, absorbance 615 nm, 18 h; stronger effect = higher value
smiles,measurement,setting,value
Cc1ccccc1Cn1cc(NC(=O)c2noc3c2CC(C(C)(C)C)CC3)cn1 (configuration not stated),IC50,[1],> 100 µM
same,outcome,[2],active
Cc1cc(NC(=O)c2cc(-c3cccs3)on2)nn1Cc1ccc(Cl)cc1,IC50,[1],> 100 µM
same,outcome,[2],inactive
COc1cccc(-c2cc(C(=O)Nc3cc(C)n(Cc4ccc(Cl)cc4)n3)no2)c1,IC50,[1],> 100 µM
same,inhibition,[2],0% (inactive)
O=C1CN(Cc2ccccc2)C(=NCc2ccco2)S1,inhibition,[2],0% (inactive)
CCN(CCCNC(=O)C1CCCN(S(=O)(=O)c2cnc[nH]2)C1)c1ccccc1 (configuration not stated),inhibition,[2],1% (inactive)
Cc1ccc(Cn2ccc(NC(=O)c3noc4c3CCCC4)n2)cc1,IC50,[1],> 100 µM
same,inhibition,[2],0% (inactive)
Cc1cc(C(=O)Nc2cc(C)n(Cc3ccc(Cl)cc3)n2)no1,IC50,[1],> 100 µM
same,inhibition,[2],3% (inactive)
COc1ccc(CCn2c(=N)c(C(=O)NCc3ccco3)cc3c(=O)n4ccccc4nc32)cc1,inhibition,[2],0% (inactive)
Cc1cc(NC(=O)c2noc3c2CCCC3)nn1Cc1ccc(Cl)cc1,IC50,[1],> 100 µM
same,outcome,[2],inactive
Cc1ccc(Cn2ccc(NC(=O)c3cc(-c4ccco4)on3)n2)cc1,IC50,[1],> 100 µM
same,outcome,[2],inactive
Cc1cc(NC(=O)c2cc(-c3ccco3)on2)nn1Cc1ccc(Cl)cc1,IC50,[1],> 100 µM
same,outcome,[2],inactive
Cc1ccc(Cn2ccc(NC(=O)c3cc(-c4cccc(Cl)c4)on3)n2)cc1,IC50,[1],> 100 µM
same,outcome,[2],inactive
Cc1ccc(Cn2ccc(NC(=O)c3cc(-c4ccccc4)on3)n2)cc1,IC50,[1],> 100 µM
same,outcome,[2],inactive
CCOC(=O)c1cc(NC(=O)SCC(=O)O)c(C)nc1C,inhibition,[2],0% (inactive)
O=c1c2ccccc2[se]n1-c1ccccc1,IC50,[1],0.485 µM [measured here: coupling enzymes counter-screen IC50]
same,viability,[3],67% (inactive)
same,viability,[4],42.1% (inactive)
same,differential viability (reversal),"[5]; H69AR cells + 2 uM doxorubicin, stronger effect = higher value",2.39% (inactive)
same,viability,"[5]; H69AR cells + 2 uM doxorubicin, measured here: viability with 2 uM doxorubicin, stronger effect = lower value",1.34%
same,viability,"[5]; H69AR cells, compound alone cytotoxicity",3.73%
same,inhibition,[6],0.65% (inactive)
same,inhibition,[7],-0.5% (inactive)

# Reference: PubChem BioAssay
